Screening results deposited in PubChem BioAssay by several laboratories.
Ecoli tolC = growth inhibitors of E. coli tolC mutant, primary screen, strain BW25113 ΔtolC::kan, 384-well. OD615. 2.2% of 65,000 active. growth inhibition, % at 10 µM (by protocol). AID 573, 2007;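 active means growth inhibition at or above a cutoff equal to the mean over every tested compound plus 3 SD, cut at about 60% in these data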;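 further: growth measured after 20 h incubation at 37 °C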
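Test system: E. coli BW25113 ΔtolC::kan bacteria | Medium: Kanamycin-containing LB broth (50 µg/mL) | Dosing: One dose of 10 µM final | Times: 20 h incubation with compound, 37 °C | Detection: Optical density read at 615 nm | Read-out basis: Percent growth inhibition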
BAP1 inh = inhibitors of BAP1 deubiquitinase, primary screen, biochemical, Ub-AMC fluorescence, kinetic; Ubiquitin carboxyl-terminal hydrolase BAP1 (Homo sapiens), Q92560; recombinant BAP1, Ub-AMC hydrolysis fluorescence kinetic; active compounds read low; calls only at 20 µM; 0.48% of 72,000 active;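 active means activity remaining at or below 50% of control, provided the compound also passes the data quality filters; inactive means the rest, including low values that fail the filters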
TNAP act mid DEA = human TNAP enzyme activators, primary screen, biochemical, luminescent, intermediate phosphate acceptor level; activation factor at 20 µM; Alkaline phosphatase, tissue-nonspecific isozyme (Homo sapiens), P05186; AID 813, 2007; purified TNAP, CDP-star luminescence, 100 mM DEA, 30 min; active compounds read high; scale: 0 levamisole-inhibited, 1 vehicle-only enzyme; 64,000 tested, under 10 active;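 active means activation factor of at least 2 at 20 µM, relative to controls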
WNV protease inh = inhibitors of WNV NS2B-NS3 protease, primary screen, biochemical, fluorogenic substrate. 0.18% of 65,000 active. fluorogenic substrate Ex360/Em465; active compounds read low. Genome polyprotein (West Nile virus), P06935. z-score (concentration not given with the values); in the data active means z-score below about -3
Target sequence (P06935 1371-1501 limits assumed): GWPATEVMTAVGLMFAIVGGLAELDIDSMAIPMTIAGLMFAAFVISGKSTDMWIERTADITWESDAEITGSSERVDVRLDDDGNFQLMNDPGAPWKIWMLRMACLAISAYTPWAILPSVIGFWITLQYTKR
Target sequence (P06935 1502-1679 limits assumed): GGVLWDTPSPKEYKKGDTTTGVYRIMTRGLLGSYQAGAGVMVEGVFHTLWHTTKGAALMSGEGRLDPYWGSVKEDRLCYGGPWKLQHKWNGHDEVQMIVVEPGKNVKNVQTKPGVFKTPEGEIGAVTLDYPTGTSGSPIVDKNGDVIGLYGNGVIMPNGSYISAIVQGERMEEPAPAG
E coli WT exp = growth inhibitors of wild-type E. coli, primary screen, strain BW25113, expanded library, OD600 | 0.15% of 98,000 active | AID 710, 2007 | OD600 absorbance | growth inhibition, % at 100 µM;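 active means growth inhibition above about 50% at one test dose, limit read from the data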;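 further: growth measured after 20 h incubation at 37 °C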
BAP1 inh confirm = BAP1 deubiquitinase inhibitors, hit retest, confirmation, orthogonal assay, biochemical, Ub-ethyl ester substrate, HPLC readout. shares compounds with BAP1 inh. purified BAP1, Ub-ethyl ester hydrolysis; active compounds read low. % of control activity, % at 20 µM. 8% of 310 active. AID 753, 2007;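 active means percent of control activity at or below 60%; inconclusive means HPLC trace unusable from injection failure or solvent front hiding peaks; inactive means the rest, plus ubiquitin peak ratio over a set limit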
Hits are given with their value; - = inactive; ? = inconclusive; . = no result given; + = active, no number. This excerpt belongs to a sample that is enriched for hits.

SMILES | Ecoli tolC | BAP1 inh | TNAP act mid DEA | WNV protease inh | E coli WT exp | BAP1 inh confirm
Cc1cc(C)nc(NC(=O)CSc2nc3ccccc3o2)n1 | . | . | . | . | - | .
NC1=CC(=O)c2cccc3cccc1c23 | - | + | - | - | . | -
CCc1ccc(N/C(SCc2cccc(F)c2)=C(/C#N)C(=O)NCc2ccco2)cc1 | - | + | - | - | - | -
C=CCn1c(SCCCC)nc(O)cc1=O | - | - | - | - | - | .
Cn1c(=O)oc2cc(S(=O)(=O)N3CCOCC3)ccc21 | - | - | - | - | - | .
CC(=O)OC1c2c(ccc3ccc(=O)oc23)OC(C)(C)C1OC(=O)CC(C)C (configuration not stated) | - | + | - | - | . | -
CN(C)c1nc(SCc2ccccc2)nc(N2CCOCC2)n1 | . | . | . | . | - | .
CCc1nc(SCC(=O)Nc2ccc3c(c2)OCCO3)c2oc3ccccc3c2n1 | - | + | - | - | - | ?
CC(=O)Nc1ccc(C(=O)CSc2nnc3scc(-c4ccccc4)n23)cc1 | - | - | - | - | - | .
CC(C)(C)NC(=O)Cn1c(-c2nonc2N)nc2ccccc21 | . | . | . | . | - | .
CC(C(=O)N1c2ccccc2C(C)(c2ccccc2)CC1(C)C)N1C(=O)C2CCCCC2C1=O (configuration not stated) | . | - | . | . | . | .
CCOC(=O)c1c(NC(=O)CSc2nnc(CNc3ccc(F)cc3)o2)sc(C)c1C | - | + | - | - | - | ?
CN(C)c1ccc(-c2nn3c(-c4ccc(Cl)cc4Cl)nnc3s2)cc1 | - | + | - | - | - | -
Cc1cccc(NC(=O)c2cc(N3CCCCC3)nc3ccccc23)c1 | . | - | . | . | . | .
CCn1c(C(=O)NCc2cccnc2)cc2sc(Cl)cc21 | - | - | - | - | - | .
Cc1ccc(N2CCN(C(=O)c3ccccc3Br)CC2)c(C)c1 | - | - | - | - | - | .
CCCc1ccc(Oc2cn[nH]c2-c2ccc(O)c(C)c2O)cc1 | 100 | + | - | - | - | 59
CC(C)c1nc(SCC(=O)Nc2cccc(C(F)(F)F)c2)c2c(=O)n(C)c(=O)n(C)c2n1 | - | + | - | - | - | -
COc1ccc(C2CC(=O)N3CN(c4ccc(C)c(Cl)c4)CSC3=C2C#N)cc1OC (configuration not stated) | - | + | - | - | - | ?
COc1ccc(C(=O)COC(=O)c2ccccc2N2C(=O)C3C4C=CC(C4)C3C2=O)cc1 (configuration not stated) | . | - | . | . | . | .
CC(=O)C(C(C)=O)c1c(Cl)c(O)c(O)c2c(C(=O)c3ccccc3)coc12 | - | + | - | - | - | -
COC1=Cc2c(ccc3ccc(=O)oc23)OC1(C)C | - | . | - | - | - | .
O=c1oc2c3c4c(cc2cc1-c1nc2ccccc2[nH]1)CCCN4CCC3 | - | - | - | - | . | .
Cc1ccc2cc(CN(Cc3ccc4c(c3)OCO4)Cc3nnnn3Cc3ccco3)c(=O)[nH]c2c1C | - | + | - | - | - | -
CCCCN(CC)C(=O)c1ccc(Cl)c(Cl)c1 | - | - | - | - | - | .
SMILES | Ecoli tolC | BAP1 inh | TNAP act mid DEA | WNV protease inh | E coli WT exp | BAP1 inh confirm
Cc1cc(C)cc(OCc2nnc(SCC(=O)N3CCN(c4ccccc4)CC3)o2)c1 | - | + | - | - | - | -
CCOC(=O)C1CCN(c2nc3cc(OC)ccc3cc2C#N)CC1 | 75 | + | - | - | - | -
CCOC(=O)Cn1nnnc1CN(Cc1ccc(OC)cc1)Cc1cc2cc(CC)ccc2[nH]c1=O | - | + | - | - | - | -
CCOc1ccc(N2Cc3ccccc3C2)cc1 | - | + | - | - | . | -
Cc1cc(OCc2ccc(F)cc2)nc(-c2ccccc2O)n1 | - | + | - | - | - | -
Cc1cc(I)ccc1N1C(=O)C2C3C=CC(C3)C2C1=O (configuration not stated) | . | - | . | . | . | .
CCOc1cc2[nH]c(=O)n(Cc3cccc(OC)c3)c(=O)c2cc1OCC | - | + | - | - | - | -
N#Cc1c(NC(=O)CCN2C(=O)c3ccccc3C2=O)oc(-c2ccccc2)c1-c1ccccc1 | - | + | - | - | - | 50
COc1ccc2c(c1)c1nc(SCC(C)C)n(CCO)c(=O)c1n2C | - | + | - | - | - | -
Cc1ccc(-n2ncc3c(=O)n(CC(=O)Nc4cccc(Cl)c4)cnc32)cc1C | - | + | - | - | - | -
COC(=O)c1ccc(CN2C(=O)NC3(CCCCC3C)C2=O)o1 (configuration not stated) | - | . | - | - | - | .
O=C(O)Cn1cc(C(=O)c2cccs2)c2ccccc21 | - | + | - | - | - | -
CC(=O)c1cc(F)c(N2CCN(C(=O)c3ccco3)CC2)cc1C | - | - | - | - | - | .
COc1ccc2nc(N=CN(C)C)sc2c1 | . | - | . | . | . | .
Cc1ccc(NC(=O)c2ccccc2F)c([N+](=O)[O-])c1 | . | - | . | . | . | .
C(=Cc1ccccc1)Sc1ccc2ccccc2n1 | . | - | . | . | . | .
Cc1cccc(OCC(=O)Nc2ccc(N3CCN(S(C)(=O)=O)CC3)cc2)c1C | - | + | - | - | - | -
CCOc1ccccc1NC(=O)c1ccc([N+](=O)[O-])o1 | . | - | . | . | . | .
O=C(Nc1ccc(F)cc1F)c1cc2n(n1)C(C(F)(F)F)C1CCCCC1N2 (configuration not stated) | - | + | - | - | - | -
COC(=O)C1=C(C(=O)OC)SC(=C2C(=S)C(C)(C)N(C(=O)C(C)C)c3cc(C)c(C)cc32)S1 | . | - | . | . | . | .
COc1ccc2nc(NC(=O)CSc3ccccc3)sc2c1 | . | . | . | . | - | .
N#Cc1c(NC(=O)CN2CCN(S(=O)(=O)c3ccc4c(c3)OCCO4)CC2)sc2c1CCC2 | - | + | - | - | - | -
O=C(c1cccs1)c1ccc(-c2cccs2)s1 | - | + | - | - | - | -
CCC(=O)N1CCc2cc(S(=O)(=O)NC(C(=O)NCc3ccc(C)cc3)C(C)C)ccc21 (configuration not stated) | - | + | - | - | - | -
CCOC(=O)c1cnc(-n2nc(C)cc2C)nc1Nc1ccc(C)cc1 | . | . | . | . | - | .
